Results taken from ChEMBL document CHEMBL1156077, “Piperazinyl-glutamate-pyrimidines as potent P2Y12 antagonists for inhibition of platelet aggregation” (Bioorg Med Chem Lett, 2009).
Activity calls are given as the source filed them. The calls are words filed in the database; no cut-off is given here.

Key:
P2Y purinoceptor 12 [1] = target: T1, P2Y purinoceptor 12 (Homo sapiens, UniProt Q9H244); experiment: Binding affinity at human recombinant P2Y12 receptor expressed in CHO cells by radioligand binding assay in presence of 0.4% human serum albumin; type: cell-based
Outline: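 Membranes from CHO cells transfected with a synthetic human P2Y12 gene, with 0.4% human serum albumin added to the binding buffer (50 mM Tris, 100 mM NaCl, 1 mM EDTA). Seven-point threefold dilutions were run in triplicate, 1 h at room temperature, then filtered. Ki from IC50 by Cheng-Prusoff.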

[2] = Selectivity for human P2Y12 receptor over P2Y1
[3] = Selectivity for human P2Y12 receptor over P2Y13
P2Y purinoceptor 12 [4] = target: T1, P2Y purinoceptor 12; experiment: Binding affinity at human recombinant P2Y12 receptor expressed in CHO cells by radioligand binding assay; type: cell-based
Outline: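 Washed membranes from CHO cells transfected with synthetic human P2Y12 gene. Compounds as 7-point threefold dilutions, triplicate, 1 h at room temperature. Nonspecific binding defined with 300 nM 2-MeSADP. Filtered, washed with ice-cold Tris pH 7.4. Single-site fit; IC50 converted to Ki by Cheng–Prusoff, geometric mean of n≥2.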

[5] = Clearance in Sprague-Dawley rat at 2 mg/kg, iv and 5 mg/kg, po; type: ADME, organism-based; conditions: in vivo
hERG (KCNH2) = hERG (KCNH2) (Homo sapiens, UniProt Q12809); experiment: Displacement of Cy3B-tagged N-desmethyl dofetilide from human ERG expressed in HEK cells at 10 uM after 120 mins; type: cell-based, HEK293; conditions: HEK cells that express human ERG, probe Cy3B-tagged N-desmethyl dofetilide
Outline: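 Fluorescence polarization competition assay with HEK-hERG membrane homogenates and Cy3B-tagged N-desmethyl dofetilide tracer. Compound tested at a single 10 µM concentration, 120 min incubation, end-point read for percent inhibition.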

[6] = Effective half life in Sprague-Dawley rat at 2 mg/kg, iv and 5 mg/kg, po; type: ADME, organism-based; conditions: in vivo
P2Y purinoceptor 12 [7] = target: T1, P2Y purinoceptor 12; experiment: Ratio of compound IC50 to thienopyrimidine IC50 for P2Y12 receptor in human platelet rich plasma assessed as inhibition of ADP-induced platelet aggregation by light transmission aggregometry
Outline: (§1)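 Human platelet-rich plasma was pre-incubated 5 min at 37 °C with compound across seven concentrations (10 down to 0.156). Aggregation was started with ADP (20, final) and followed by light transmission at 626 nm for 15 min at 37 °C. Duplicate concentration-response data were read at the 15-min end-point. IC50 was divided by the IC50 of the thienopyrimidine reference run on the same plate.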

Liver microsomes [8] = experiment: Metabolic stability in rat liver microsomes assessed as compound remaining; type: ADME, Microsome
Outline: (§2)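 Compounds incubated 30 min with human or rat liver microsomes; percent of parent compound remaining measured.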

[9] = Volume of distribution at steady state in Sprague-Dawley rat at 2 mg/kg, iv and 5 mg/kg, po; type: ADME, organism-based; conditions: in vivo, read-out: Vdss
CYP3A4 = CYP3A4 (Homo sapiens, UniProt P08684); experiment: Inhibition of CYP3A4 at 3 uM after 30 mins; type: ADME
Outline: (§3)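 Each CYP isoform assayed separately at a single 3 µM compound concentration in duplicate, with at least one isoform-specific positive control inhibitor. Incubation 30 min at 37 °C; end-point measurement gives percent inhibition.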

CYP2C9 = CYP2C9 (Homo sapiens, UniProt P11712); experiment: Inhibition of CYP2C9 at 3 uM after 30 mins; type: ADME; outline: as §3
CYP2D6 = CYP2D6 (Homo sapiens, UniProt P10635); experiment: Inhibition of CYP2D6 at 3 uM after 30 mins; type: ADME; outline: as §3
[10] = Oral bioavailability in Sprague-Dawley rat at 5 mg/kg; type: ADME, organism-based; conditions: in vivo
P2Y purinoceptor 12 [11] = target: T1, P2Y purinoceptor 12; experiment: Ratio of compound IC50 to AZD-6140 IC50 for P2Y12 receptor in human platelet rich plasma assessed as inhibition of ADP-induced platelet aggregation by light transmission aggregometry
Outline: as §1, with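 “AZD-6140” for “the thienopyrimidine reference”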

Liver microsomes [12] = experiment: Metabolic stability in human liver microsomes assessed as compound remaining; type: ADME, Microsome; outline: as §2
CYP1A2 = target: T2, CYP1A2 (Homo sapiens, UniProt P05177); experiment: Inhibition of CYP1A2 at 3 uM after 30 mins; type: ADME; outline: as §3
T2 sequence (P05177 whole entry): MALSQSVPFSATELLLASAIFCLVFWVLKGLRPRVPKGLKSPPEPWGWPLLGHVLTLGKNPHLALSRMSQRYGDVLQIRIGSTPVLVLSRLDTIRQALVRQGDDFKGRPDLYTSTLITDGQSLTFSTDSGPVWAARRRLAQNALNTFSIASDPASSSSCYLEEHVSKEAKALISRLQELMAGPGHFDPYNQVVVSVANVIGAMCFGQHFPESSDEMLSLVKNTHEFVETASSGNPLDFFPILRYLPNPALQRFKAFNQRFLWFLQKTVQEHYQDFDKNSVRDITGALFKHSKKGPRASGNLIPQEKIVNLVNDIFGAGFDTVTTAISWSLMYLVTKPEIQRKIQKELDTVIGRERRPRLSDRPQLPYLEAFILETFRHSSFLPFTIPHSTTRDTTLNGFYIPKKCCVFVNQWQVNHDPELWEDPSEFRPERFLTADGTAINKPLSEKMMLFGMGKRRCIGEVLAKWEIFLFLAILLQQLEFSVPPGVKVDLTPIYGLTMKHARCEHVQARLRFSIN

T1 sequence (Q9H244 whole entry): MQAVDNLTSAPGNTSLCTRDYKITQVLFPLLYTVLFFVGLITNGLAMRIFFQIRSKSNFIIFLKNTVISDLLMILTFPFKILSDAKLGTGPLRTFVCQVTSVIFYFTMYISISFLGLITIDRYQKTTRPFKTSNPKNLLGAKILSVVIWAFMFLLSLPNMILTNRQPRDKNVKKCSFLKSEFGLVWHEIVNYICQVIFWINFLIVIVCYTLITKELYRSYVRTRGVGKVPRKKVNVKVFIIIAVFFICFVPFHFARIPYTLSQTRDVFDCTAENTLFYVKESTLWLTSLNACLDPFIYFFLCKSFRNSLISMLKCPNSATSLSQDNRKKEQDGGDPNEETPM
Chain of hERG (KCNH2) (Q12809 whole entry): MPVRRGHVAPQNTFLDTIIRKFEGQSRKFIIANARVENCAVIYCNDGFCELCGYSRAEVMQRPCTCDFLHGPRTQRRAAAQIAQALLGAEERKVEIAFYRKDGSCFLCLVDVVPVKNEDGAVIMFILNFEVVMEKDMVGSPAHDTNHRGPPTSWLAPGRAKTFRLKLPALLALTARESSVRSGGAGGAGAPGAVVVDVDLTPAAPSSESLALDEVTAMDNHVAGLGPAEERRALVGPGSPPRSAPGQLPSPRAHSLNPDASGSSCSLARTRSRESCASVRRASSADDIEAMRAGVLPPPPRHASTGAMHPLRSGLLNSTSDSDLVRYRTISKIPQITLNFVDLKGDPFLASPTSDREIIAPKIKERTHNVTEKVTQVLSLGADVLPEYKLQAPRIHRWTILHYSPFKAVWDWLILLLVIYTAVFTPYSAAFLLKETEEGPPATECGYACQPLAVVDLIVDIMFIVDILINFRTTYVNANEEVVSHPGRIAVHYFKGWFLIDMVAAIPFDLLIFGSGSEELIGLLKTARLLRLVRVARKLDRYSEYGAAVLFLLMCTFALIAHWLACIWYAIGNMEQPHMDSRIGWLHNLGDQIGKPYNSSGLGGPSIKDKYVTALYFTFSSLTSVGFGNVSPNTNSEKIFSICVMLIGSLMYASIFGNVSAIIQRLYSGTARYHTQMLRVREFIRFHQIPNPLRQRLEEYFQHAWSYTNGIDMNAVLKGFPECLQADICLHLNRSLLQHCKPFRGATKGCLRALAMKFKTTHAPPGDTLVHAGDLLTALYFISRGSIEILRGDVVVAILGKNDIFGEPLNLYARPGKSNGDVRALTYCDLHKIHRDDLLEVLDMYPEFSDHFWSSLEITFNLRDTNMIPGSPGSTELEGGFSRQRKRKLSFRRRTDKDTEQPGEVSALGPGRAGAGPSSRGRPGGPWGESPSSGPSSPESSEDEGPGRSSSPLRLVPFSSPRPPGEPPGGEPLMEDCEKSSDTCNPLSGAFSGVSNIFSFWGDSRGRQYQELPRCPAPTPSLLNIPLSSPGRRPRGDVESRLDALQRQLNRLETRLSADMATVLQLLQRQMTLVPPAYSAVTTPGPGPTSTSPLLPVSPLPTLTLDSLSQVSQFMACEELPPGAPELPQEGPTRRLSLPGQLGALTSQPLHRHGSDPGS
Chain of CYP2D6 (P10635 whole entry): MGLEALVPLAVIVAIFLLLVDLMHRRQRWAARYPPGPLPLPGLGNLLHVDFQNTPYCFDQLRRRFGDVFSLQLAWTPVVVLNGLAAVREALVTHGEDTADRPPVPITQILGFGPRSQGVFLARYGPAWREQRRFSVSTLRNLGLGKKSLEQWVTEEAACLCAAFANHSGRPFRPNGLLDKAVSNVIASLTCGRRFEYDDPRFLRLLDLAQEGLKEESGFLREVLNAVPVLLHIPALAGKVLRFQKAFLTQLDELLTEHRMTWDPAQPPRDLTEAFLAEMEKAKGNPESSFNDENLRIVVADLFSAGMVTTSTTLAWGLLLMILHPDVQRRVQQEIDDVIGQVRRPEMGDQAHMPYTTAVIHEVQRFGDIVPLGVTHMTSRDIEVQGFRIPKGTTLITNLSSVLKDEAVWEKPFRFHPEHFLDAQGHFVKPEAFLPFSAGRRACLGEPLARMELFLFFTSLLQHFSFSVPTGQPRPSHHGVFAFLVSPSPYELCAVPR
Chain of CYP2C9 (P11712 whole entry): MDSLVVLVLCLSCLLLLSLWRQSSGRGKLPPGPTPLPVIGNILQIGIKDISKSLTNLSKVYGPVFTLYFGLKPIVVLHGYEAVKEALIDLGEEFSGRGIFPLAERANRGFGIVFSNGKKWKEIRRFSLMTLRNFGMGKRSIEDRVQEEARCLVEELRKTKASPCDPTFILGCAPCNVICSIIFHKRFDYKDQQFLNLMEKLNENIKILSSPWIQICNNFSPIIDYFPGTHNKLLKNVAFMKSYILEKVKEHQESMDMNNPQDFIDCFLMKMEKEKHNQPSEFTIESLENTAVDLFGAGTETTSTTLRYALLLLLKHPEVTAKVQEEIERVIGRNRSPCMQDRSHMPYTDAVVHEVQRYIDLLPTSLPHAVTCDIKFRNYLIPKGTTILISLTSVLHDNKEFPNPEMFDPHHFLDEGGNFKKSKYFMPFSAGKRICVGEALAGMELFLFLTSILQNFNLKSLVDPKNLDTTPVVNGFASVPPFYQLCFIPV
Chain of CYP3A4 (P08684 whole entry, canonical isoform): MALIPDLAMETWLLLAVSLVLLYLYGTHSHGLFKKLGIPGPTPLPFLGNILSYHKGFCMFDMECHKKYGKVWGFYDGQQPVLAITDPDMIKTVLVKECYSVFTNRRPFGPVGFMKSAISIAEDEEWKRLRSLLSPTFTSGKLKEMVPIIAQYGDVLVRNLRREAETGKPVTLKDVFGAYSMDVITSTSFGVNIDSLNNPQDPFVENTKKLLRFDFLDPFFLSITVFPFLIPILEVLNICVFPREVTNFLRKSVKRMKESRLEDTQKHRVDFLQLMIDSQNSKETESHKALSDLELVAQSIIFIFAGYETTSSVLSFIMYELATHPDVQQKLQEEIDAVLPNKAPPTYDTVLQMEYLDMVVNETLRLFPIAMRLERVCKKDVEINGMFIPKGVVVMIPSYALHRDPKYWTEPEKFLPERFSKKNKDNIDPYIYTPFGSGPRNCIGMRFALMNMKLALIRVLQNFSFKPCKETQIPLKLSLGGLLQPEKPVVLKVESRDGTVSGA

Activity (P2Y purinoceptor 12 [1]) | fold change (FC) [2] | fold change (FC) [3] | Ki (P2Y purinoceptor 12 [4]) | clearance [5] | half-life [6] | Ratio IC50 (P2Y purinoceptor 12 [7]) | Stability (Liver microsomes [8]) | Vd [9] | inhibition at 0.5 h, 3 µM (CYP3A4) | inhibition at 0.5 h, 3 µM (CYP2C9) | inhibition at 0.5 h, 3 µM (CYP2D6) | bioavailability [10] | Ratio IC50 (P2Y purinoceptor 12 [11]) | Stability (Liver microsomes [12]) | inhibition at 0.5 h, 3 µM (CYP1A2) | SMILES | inhibition at 2 h, 10 µM (hERG (KCNH2))
inactive | > 340 | > 340 | 0.022 µM |  |  |  |  |  |  |  |  |  |  |  |  | CCCCCOC(=O)N1CCN(C(=O)[C@H](CCC(=O)O)NC(=O)c2cc(SCC(F)(F)F)nc(-c3ccccc3)n2)CC1 | 
inactive | > 340 | > 340 | 0.0045 µM |  |  |  |  |  |  |  |  |  |  |  |  | CCCCCOC(=O)N1CCN(C(=O)[C@H](CCC(=O)O)NC(=O)c2cc(SCCO)nc(-c3ccccc3)n2)CC1 | 
inactive | > 340 | > 340 | 0.017 µM |  |  |  |  |  |  |  |  |  |  |  |  | CCCCCOC(=O)N1CCN(C(=O)[C@H](CCC(=O)O)NC(=O)c2cc(SC3CCCC3)nc(-c3ccccc3)n2)CC1 | 
inactive | > 340 | > 340 | 0.042 µM |  |  |  |  |  |  |  |  |  |  |  |  | CCCCCOC(=O)N1CCN(C(=O)[C@H](CCC(=O)O)NC(=O)c2cc(SC(C)(C)C)nc(-c3ccccc3)n2)CC1 | 
inactive | > 340 | > 340 | 0.07 µM |  |  |  |  |  |  |  |  |  |  |  |  | CCCCCOC(=O)N1CCN(C(=O)[C@H](CCC(=O)O)NC(=O)c2cc(SC3CCCCC3)nc(-c3ccccc3)n2)CC1 | 
 | > 340 | > 340 | 0.003 µM | 1.98 L/h/kg | 1.7 h | 0.1 | > 80% | 4.9 L/kg | < 25% | < 25% | < 25% | 1% | 0.6 | > 80% | < 25% | CCCCCOC(=O)N1CCN(C(=O)[C@H](CCC(=O)O)NC(=O)c2cc(N3CCC(CN)CC3)nc(-c3ccccc3)n2)CC1 | < 25%
